# Non-standard residues stand in square brackets, D forms with d. No end group written: not given here. Dmt = Cc1cc(O)cc(C)c1C[C@H](N)C(=O)O; Orn = NCCC[C@H](N)C(=O)O
# What was measured:
# [1] = tested on: cells; conditions: 1-hr treatment with 1 mM of GSH; cited from earlier work
# [2] = tested on: mitochondrial membrane potential in HeLa 705 cells; assay: Mitochondrial membrane potential; type: cell-based, human; conditions: 5 μM peptide 24 hr, TMRE fluorescence, n = 3; for mitochondrial membrane potential (Δψm) with H2O2 (oxidative stress): H2O2 200 μM for 2 hr
# How it was run: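 HeLa 705 cells seeded 24 hr ahead and treated 24 hr with peptide. In the stress arm, a 2 hr H2O2 exposure preceded the 24 hr incubation at 37°C, 5% CO2. TMRE added at 400 nM final for 30 min in the dark, then PBS wash and 0.2% BSA in PBS. Read at ex 549/em 575 nm, as percent of untreated cells or untreated + H2O2. FCCP and H2O2 served as controls. Mean ± SD of three experiments; one-way ANOVA.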
# [3] = read-out: EC50 of the hydroxyl radical scavenging reaction; cited from earlier work
# [4] = tested on: different cell lines; conditions: high concentration (100 μM); cited from earlier work
# [5] = tested on: HeLa 705 cells; assay: WST-1 cell proliferation/viability assay; type: cell-based, human; conditions: 20% DMSO in complete growth medium, 24 hr, positive control
# How it was run: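 Cells seeded at 7 × 10³ per well 24 hr ahead, then exposed 24 hr to peptide at several concentrations in complete medium. WST-1 added at 1:10 final dilution after 20 hr and incubated 4 hr. Plate shaken 1 min; formazan read at 450 nm against 650 nm reference. Controls: 20% DMSO (v/v) for 24 hr and H2O2 at two levels. Mean of at least three experiments with SD.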
# [6] = tested on: HeLa 705 cells; assay: Subcellular uptake by spectrofluorometry after isolation of mitochondria; type: cell-based, human; conditions: 5 μM, 24 hr; for compartment of main accumulation: membranes, cytosol, mitochondria fractions
# How it was run: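 HeLa 705 cells grown in flasks for 24 hr, treated 24 hr with fluorescein-labelled peptide, then scraped at about 90% confluence. Reagent-based kit with differential centrifugation (700 × g 10 min, then 12,000 × g 15 min, 4°C) gave membrane, cytosol and mitochondrial fractions. Fluorescein read at […] and normalised to untreated cells. Mean ± SD of three experiments; one-way ANOVA.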
# [7] = Solubility in MilliQ water; type: physicochemical; conditions: compared with unlabelled peptide
# [8] = Dynamic light scattering; type: physicochemical; conditions: MilliQ H2O or cell culture media, 5 μM
# How it was run: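 Test compound dissolved either in DMEM with 10% FBS or in MilliQ water adjusted to pH 7.4. Dynamic light scattering gave hydrodynamic mean diameter and zeta potential. Data plotted as size distribution by intensity.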
# [9] = tested on: HeLa 705 cells; assay: Fluorescence microscopy, cellular uptake and localization; type: cell-based, human; conditions: carboxyfluorescein-labelled peptide 5 μM, 4 hr, 200 nM TMRE
# How it was run: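 HeLa 705 cells given carboxyfluorescein-labelled peptides for 4 hr; untreated cells got fresh medium in parallel. Mitochondria stained with 200 nM TMRE (20 min at 37°C per methods; added 30 min pre-imaging per legend) and nuclei with Hoechst 33342 (10 min). Inverted fluorescence microscope with 10×/40× dry and 63× oil objectives, held at 36 ± 1°C. Excitation/emission: Hoechst 346/497 nm, FAM 494/519 nm, TMRE 535/575 nm.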
# [10] = tested on: mitochondrial superoxide in HeLa 705 cells; assay: Superoxide anion scavenging assay; type: cell-based, human; conditions: 5 μM, 24 hr, MitoSOX fluorescence, mean of three experiments
# How it was run: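 HeLa 705 cells seeded at 7 × 10³ per well, recovered 24 hr, then exposed to peptide for 24 hr. MitoSOX Red working solution in HBSS/Ca/Mg added for 10 min at 37°C, 5% CO2, in the dark. Cells washed with 0.2% BSA in PBS and read at ex 510/em 580 nm. Signal normalised to antimycin A-treated cells or to a reference peptide. Mean ± SD of three experiments.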
compound,measurement,setting,value
glutathione [GSH],uptake of GSH in cells,[1],≈ 1.5 μM
Y(Me)ECG-NH2 (N-terminus assumed; SMILES COc1ccc(C[C@H](N)C(=O)N[C@@H](CCC(=O)O)C(=O)N[C@@H](CS)C(=O)NCC(N)=O)cc1) [UPF25],mitochondrial membrane potential (Δψm) without H2O2,[2],decreased
same,mitochondrial membrane potential (Δψm) with H2O2 (oxidative stress),[2],partially rescue
same,EC50,[3],~30 nM
same,effect on viability of different cell lines,[4],did not affect the viability
C[S+](C)[O-] [DMSO],cell viability,[5],approximately 20%
FAM-D-Arg-Dmt-Orn-Phe-Tyr(Me)-Glu-Cys-Gly-NH2 [FAM-mtgCPP],presence in membranes fraction,[6]; carboxyfluorescein F.I.,same extent as FAM-mtCPP1
same,compartment of main accumulation,[6],mainly accumulated in the mitochondria
same,effect of the carboxyfluorescein moiety on solubility,[7],did not decrease the solubility
FAM-Tyr(Me)-Glu-Cys-Gly-NH2 [FAM-UPF25],compartment of main accumulation,[6],mainly accumulates in membranes
same,effect of the carboxyfluorescein moiety on solubility,[7],slightly decreased
[dR][Dmt][Orn]FY(Me)ECG-NH2 (N-terminus assumed; SMILES COc1ccc(C[C@H](NC(=O)[C@H](Cc2ccccc2)NC(=O)[C@H](CCCN)NC(=O)[C@H](Cc2c(C)cc(O)cc2C)NC(=O)[C@H](N)CCCNC(=N)N)C(=O)N[C@@H](CCC(=O)O)C(=O)N[C@@H](CS)C(=O)NCC(N)=O)cc1) [mtgCPP],aggregation (from DLS size),[8],forming aggregates
same,mitochondrial membrane potential (Δψm) with H2O2 (oxidative stress),[2],close to the healthy situation
same,mitochondrial localization (merge with TMRE),[9],partially targets the mitochondria
same,improvement of superoxide anion scavenging ability compared with UPF25,[10],3 fold
same,improvement of superoxide anion scavenging ability compared with mtCPP1,[10],2 fold
FAM-D-Arg-Dmt-Orn-Phe-NH2 [FAM-mtCPP1],increase in cytosol fraction between FAM-UPF25 and FAM-mtCPP1,"[6]; carboxyfluorescein F.I., direction not given",2 fold
same,effect of the carboxyfluorescein moiety on solubility,[7],did not decrease the solubility

# From PMC5437736 (Molecular Therapy. Methods & Clinical Development, 2017)
